Tests used:
Aspergillus niger [1] = experiment: Microbicidal activity against Aspergillus niger ATCC 6275 after 7 days by microtiter plate method; assay type: functional; conditions: ATCC 6275, 168 h
Procedure, shortened: (§1)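 Fungal MIC microplates are kept 7 days. 100 µL from each of the three concentrations above the MIC is subcultured onto agent-free TSA or SDA plates. MLC is the lowest concentration giving no growth.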

[2] = Critical micelle concentration by conductimetry; assay type: physicochemical
Staphylococcus aureus [3] = experiment: Microbicidal activity against Staphylococcus aureus ATCC 6538 after 5 days by microtiter plate method; assay type: functional; conditions: ATCC 6538, 120 h
Procedure, shortened: (§2)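 Bacterial MIC microtiter plates are held 5 days. For each of the three concentrations above the MIC, 100 µL is plated on TSA or SDA plates. MLC is the first concentration showing no growth after subculture.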

Candida albicans [4] = experiment: Microbicidal activity against Candida albicans ATCC 10231 after 7 days by microtiter plate method; assay type: functional; conditions: ATCC 10231, 168 h; procedure, shortened: as §1
Pseudomonas aeruginosa [5] = experiment: Microbiostatic activity against Pseudomonas aeruginosa ATCC 9027 after 24 hrs by turbidimetric method; assay type: functional; conditions: ATCC 9027, 24 h
Procedure, shortened: (§3)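 Exponential-phase bacteria are grown overnight on TSA, then overnight at 30 °C in M9G (pH 7.0). Suspension is adjusted to OD660 0.05 (about 5·10^6–5·10^7 cfu/mL), verified by plate count. Automated serial dilutions of agent in deionised water are inoculated and incubated 24 h at 30 °C. MIC is the first concentration without turbidity.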

Candida albicans [6] = experiment: Microbiostatic activity against Candida albicans ATCC 10231 after 72 hrs by turbidimetric method; assay type: functional; conditions: ATCC 10231, 72 h
Procedure, shortened: (§4)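 Turbidimetric broth microdilution: automated serial dilutions of agent in sterile deionised water, then inoculation. Spores come from 5–7 day SDA cultures at 25 °C, harvested in M9G (pH 5.0) and gauze-filtered to remove mycelium. Inoculum is set to 5·10^6–5·10^7 spores/mL by counting cell. Incubation is 72 h at 25 °C. MIC is the first concentration with no turbidity.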

Aspergillus niger [7] = experiment: Microbiostatic activity against Aspergillus niger ATCC 6275 after 72 hrs by turbidimetric method; assay type: functional; conditions: ATCC 6275, 72 h; procedure, shortened: as §4
Staphylococcus aureus [8] = experiment: Microbiostatic activity against Staphylococcus aureus ATCC 6538 after 24 hrs by turbidimetric method; assay type: functional; conditions: ATCC 6538, 24 h; procedure, shortened: as §3
Pseudomonas aeruginosa [9] = experiment: Microbicidal activity against Pseudomonas aeruginosa ATCC 9027 after 5 days by microtiter plate method; assay type: functional; conditions: ATCC 9027, 120 h; procedure, shortened: as §2

Row | CMC [2] | MIC (Pseudomonas aeruginosa [5]) [µM] | MIC (Candida albicans [6]) [µM] | MIC (Aspergillus niger [7]) [µM] | MIC (Staphylococcus aureus [8]) [µM] | SMILES | MLC (Aspergillus niger [1]) [µM] | MLC (Staphylococcus aureus [3]) [µM] | MLC (Candida albicans [4]) [µM] | MLC (Pseudomonas aeruginosa [9]) [µM]
1 | 6.45 mM | 71.1 | 63.8 | 63.8 | 71.1 | C=CC(=O)OCC[N+](C)(C)CCCCCCCCCCCC.[Br-] | 63.8 | 71.1 | 63.8 | 71.1
2 | 2.99 mM | 112 | 18.1 | 178 | 178 | C=CC(=O)OCC[N+](C)(C)CCCCCCCCCCCCCC.[Br-] | 232 | 232 | 18.4 | 114
3 | 1.95 mM | 237 | 24 | 237 | 275 | C=CC(=O)OCC[N+](C)(C)CCCCCCCCCCCCCCCC.[Br-] | 283 | 283 | 24.7 | 283
4 | 1.16 ×10⁻² mol/L | 356 | 278 | 175 | 356 | C=CC(=O)OCC[N+](C)(C)CCCCCCCCCC.[Br-] | 280 | 359 | 359 | 416

The next lines start with the compound.

Row | SMILES | CMC [2] | MIC (Pseudomonas aeruginosa [5]) [µM] | MIC (Candida albicans [6]) [µM] | MIC (Aspergillus niger [7]) [µM] | MIC (Staphylococcus aureus [8]) [µM] | MLC (Aspergillus niger [1]) [µM] | MLC (Staphylococcus aureus [3]) [µM] | MLC (Candida albicans [4]) [µM] | MLC (Pseudomonas aeruginosa [9]) [µM]
5 | C=CC(=O)OCCCCCCCCCCC[N+](C)(C)Cc1ccccc1.[Br-] | 3.34 ×10⁻² mol/L | 154 | 154 | 154 | 244 | 238 | 306 | 447 | 447
6 | C=CC(=O)OCCCCCCCCCCC[N+](C)(C)CCCCCCCCCCCC.[Br-] | 9.66 ×10⁻⁴ mol/L | 58.4 | 14.8 | 14.8 | 34.7 | 14.8 | 34.7 | 15.4 | 64.7
7 | C=CC(=O)OCCCCCCCCCCC[N+](C)(C)CCCCCCCCCCCCCCCC.[Br-] | 1.66 ×10⁻⁴ mol/L | 132 | 27.1 | 31.4 | 209 | 40.4 | 274 | 40.4 | 317
8 | C=CC(=O)OCC[N+](C)(C)Cc1ccccc1.[Br-] | 4.6 ×10⁻² mol/L | > 2000 | > 2000 | 507 | > 2000 | 600 | > 2000 | > 2000 | > 2000
9 | C=CC(=O)OCCCCCCCCCCC[N+](C)(C)CCCCCCCCCC.[Br-] | 2.79 mM | 79.9 | 19 | 19 | 64.8 | 19.3 | 72.6 | 30.4 | 188
10 | C=CC(=O)OCCCCCCCCCCC[N+](C)(C)CCCCCCCCCCCCCC.[Br-] | 4.68 ×10⁻⁴ mol/L | 44.8 | 16.8 | 24.9 | 104 | 24.9 | 164 | 16.8 | 103
